In ChEMBL document CHEMBL2331496 (Eur J Med Chem, 2013):
Activity calls are given as the source filed them. The calls are words filed in the database; no cut-off is given here.

Columns and labels:
[1] = Selectivity index, ratio of CC50 for human MAGIC-5B cells to IC50 for HIV1 NL4.3; format: functional
[2] = tested on: Human immunodeficiency virus 1; assay: Antiviral activity against HIV1 NL4.3 infected in MAGIC-5B cells after 48 hrs by beta-galactosidase reporter gene assay; format: functional, organism-based; settings: Human immunodeficiency virus 1, NL4.3, 48 h
Summary of the method: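 MAGIC-5B indicator cells (beta-galactosidase under the HIV-1 LTR), 8×10^4 per well, were exposed to these supernatants. After 48 h, ONPG hydrolysis was read in lysates and normalised to total protein.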

293T = assay: Inhibition of HIV1 NL4.3 CA-SP1 cleavage infected in 293T cells after 2 days by Western blot analysis; format: cell-based; settings: Human immunodeficiency virus 1
[3] = Cytotoxicity against human MAGIC-5B cells after 48 hrs by MTT assay; format: cell-based
[4] = tested on: Human immunodeficiency virus 1; assay: Antiviral activity against HIV1 NL4.3 infected in 293T cells assessed as aberrant core at 5 ug/ml after 2 days by electron microscopic analysis; format: functional, organism-based
[5] = tested on: Human immunodeficiency virus 1; assay: Antiviral activity against HIV1 NL4.3 infected in 293T cells assessed as spherical core at 5 ug/ml after 2 days by electron microscopic analysis; format: functional, organism-based
[6] = tested on: Human immunodeficiency virus 1; assay: Antiviral activity against HIV1 NL4.3 infected in 293T cells assessed as acentric core at 5 ug/ml after 2 days by electron microscopic analysis; format: functional, organism-based
[7] = tested on: Human immunodeficiency virus; assay: Antiviral activity against HIV infected in H9 cells; format: functional, organism-based; settings: Human immunodeficiency virus 1, H9
[8] = tested on: Human immunodeficiency virus 1; assay: Binding affinity to HIV1 NL4.3 CA-SP1 at 550 uM by chemical shift pertubation NMR analysis
Summary of the method: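 2D 1H-1H NOESY of CA-SP1-NC peptide (250 uM) with and without ligand (550 uM). pH 3.8 in H2O/TFE 70/30 (to prevent aggregation) with 1% DMSO-d6. Spectral width 5296.6 Hz, excitation-sculpting water suppression, 250 ms NOE mixing time. Chemical-shift perturbation of the wild-type junction plotted per residue.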

[9] = Ratio of compound selectivity index to bevirimat selectivity index for HIV1 NL4.3 over human MAGIC-5B cells

C=C(C)[C@@H]1CC[C@]2(C(=O)NCCC(=O)O)CC[C@]3(C)[C@H](CC[C@@H]4[C@@]5(C)CC[C@H](OC(=O)CC(C)(C)C(=O)O)C(C)(C)[C@@H]5CC[C@]43C)[C@@H]12
Ratio CC50/IC50 [1]: 411.01
IC50 [2]: 0.118 µM
inhibition (293T): Active
CC50 at 48 h [3]: 48.5 µM
Activity [4]: Active
Activity [5]: Active
Activity [6]: Active

C=C(C)[C@@H]1CC[C@]2(C(=O)NCC(=O)O)CC[C@]3(C)[C@H](CC[C@@H]4[C@@]5(C)CC[C@H](OC(=O)CC(C)(C)C(=O)O)C(C)(C)[C@@H]5CC[C@]43C)[C@@H]12
Ratio CC50/IC50 [1]: 309.37
IC50 [2]: 0.16 µM
inhibition (293T): Active
CC50 at 48 h [3]: 49.5 µM
Activity [4]: Active
Activity [5]: Active
Activity [6]: Active

C=C(C)[C@@H]1CC[C@]2(C(=O)N[C@@H](CCCCNC(=O)OC(C)(C)C)C(=O)O)CC[C@]3(C)[C@H](CC[C@@H]4[C@@]5(C)CC[C@H](OC(=O)CC(C)(C)C(=O)O)C(C)(C)[C@@H]5CC[C@]43C)[C@@H]12
Ratio CC50/IC50 [1]: 199.41
IC50 [2]: 0.17 µM
inhibition (293T): Active
CC50 at 48 h [3]: 33.9 µM
Activity [4]: Active
Activity [5]: Active
Activity [6]: Active

C=C(C)[C@@H]1CC[C@]2(C(=O)O)CC[C@]3(C)[C@H](CC[C@@H]4[C@@]5(C)CC[C@H](OC(=O)CC(C)(C)C(=O)O)C(C)(C)[C@@H]5CC[C@]43C)[C@@H]12 [BEVIRIMAT]
inhibition (293T): Active
Activity [4]: Active
Activity [5]: Active
Activity [6]: Active
EC50 [7]: > 0.00035 µM

C=C(C)[C@@H]1CC[C@]2(C(=O)N[C@@H](CCCCN)C(=O)O)CC[C@]3(C)[C@H](CC[C@@H]4[C@@]5(C)CC[C@H](OC(=O)CC(C)(C)C(=O)O)C(C)(C)[C@@H]5CC[C@]43C)[C@@H]12
Ratio CC50/IC50 [1]: 11.24
IC50 [2]: 4.33 µM
inhibition (293T): inactive
CC50 at 48 h [3]: 48.7 µM
Activity [4]: inactive
Activity [5]: inactive
Activity [6]: inactive

C=C(C)[C@@H]1CC[C@]2(C(=O)NCCN)CC[C@]3(C)[C@H](CC[C@@H]4[C@@]5(C)CC[C@H](OC(=O)CC(C)(C)C(=O)O)C(C)(C)[C@@H]5CC[C@]43C)[C@@H]12
Ratio CC50/IC50 [1]: 2118.75
IC50 [2]: 0.016 µM
inhibition (293T): Active
CC50 at 48 h [3]: 33.9 µM
Activity [4]: Active
Activity [5]: Active
Activity [6]: Active
Activity [8]: Active
Ratio [9]: 2

C=C(C)[C@@H]1CC[C@]2(C(=O)O)CC[C@]3(C)[C@H](CC[C@@H]4[C@@]5(C)CC[C@H](O)C(C)(C)[C@@H]5CC[C@]43C)[C@@H]12 [BETULINIC ACID]
Ratio CC50/IC50 [1]: 0.85
IC50 [2]: 5.32 µM
inhibition (293T): inactive
CC50 at 48 h [3]: 4.52 µM
Activity [4]: inactive
Activity [5]: inactive
Activity [6]: inactive
